According to ChEMBL document CHEMBL5712918, “Targeting methyltransferase PRMT5 retards the carcinogenesis and metastasis of HNSCC via epigenetically inhibiting Twist1 transcription” (Neoplasia, 2020):
Calls of active or inactive are those of the source. The rule behind the calls is not given here.

What was measured:
[1] = target: Protein arginine N-methyltransferase 5 (Homo sapiens) (UniProt O14744); assay: Inhibition of PRMT5 in human HSC-6 cells assessed as increase in E-cadherin protein expression level at 10 uM incubated for 4 days by western blot analysis; details: time 4.0 day
Protein arginine N-methyltransferase 5 (Homo sapiens), sequence (O14744 whole entry): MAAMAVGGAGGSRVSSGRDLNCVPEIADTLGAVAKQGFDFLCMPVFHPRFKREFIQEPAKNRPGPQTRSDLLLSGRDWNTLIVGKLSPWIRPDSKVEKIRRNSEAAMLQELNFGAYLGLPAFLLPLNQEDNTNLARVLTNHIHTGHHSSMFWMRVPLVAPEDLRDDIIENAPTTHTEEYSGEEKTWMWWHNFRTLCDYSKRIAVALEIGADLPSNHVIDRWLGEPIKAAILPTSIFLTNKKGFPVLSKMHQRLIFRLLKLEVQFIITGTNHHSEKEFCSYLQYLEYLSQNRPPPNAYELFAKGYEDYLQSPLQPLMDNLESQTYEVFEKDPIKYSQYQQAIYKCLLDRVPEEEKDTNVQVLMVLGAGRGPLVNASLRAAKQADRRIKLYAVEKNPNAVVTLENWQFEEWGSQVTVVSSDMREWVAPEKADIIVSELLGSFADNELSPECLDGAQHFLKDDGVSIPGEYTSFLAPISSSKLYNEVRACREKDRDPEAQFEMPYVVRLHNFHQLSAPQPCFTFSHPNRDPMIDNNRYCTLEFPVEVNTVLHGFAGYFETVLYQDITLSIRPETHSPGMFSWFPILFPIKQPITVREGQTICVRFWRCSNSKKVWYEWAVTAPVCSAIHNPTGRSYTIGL

HSC-6 [2] = assay: Antiproliferative activity against human HSC-6 cells assessed as reduction in colony formation at 0.5 to 5 uM after 10 to 14 days […]; assay type: functional, cell-based; details: dose 0.5-5 µM, time 10-14 day
Summary of the method: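 Colony formation: cells dispersed to single cells and seeded at 500 cells/well in 6-well plates. Grown 10–14 days until macroscopic clones appeared, then formaldehyde-fixed and crystal violet-stained. Clone formation rate from clones counted by eye.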

HSC-6 [3] = assay: Antitumor activity against human HSC-6 cells xenografted in BALB/c nude mouse assessed as as reduction in lymphnode metastasis at 30 mg/kg by H and E analysis; assay type: functional, organism-based
[4] = target: Protein arginine N-methyltransferase 5 (Homo sapiens) (UniProt O14744); assay: Inhibition of PRMT5 in human SCC-25 cells assessed as reduction in set1 occupancy in Twist1 promoter region at 10 uM incubated for 4 days by Chip-qPCR analysis; assay type: cell-based; details: time 4.0 day
Summary of the method: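 SCC25 cells exposed to inhibitor at 10 μM for 4 days. ChIP used a commercial kit with anti-WDR5 or anti-Set1 (1:50), and binding at the Twist1 promoter was quantified by qPCR. Mean ± SD of three independent experiments, Student's t test.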

[5] = test system: Squamous carcinoma cell line; assay: Antitumor activity against human squamous carcinoma cells in BALB/c nude PDX xenograft mouse assessed as reduction in Ki67-positive cells at 30 mg/kg by IHC analysis; assay type: functional, organism-based
Summary of the method: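 PDX: tongue squamous carcinoma tissue minced into 1∼2 mm3 pieces and passaged in BALB/c nude mice. P2 tissue implanted subcutaneously into 4-week-old mice, randomised at 50 mm3 tumour size to control or 30 mg/kg (n = 6 each). Volume change followed, and Ki-67 IHC quantified. Mean ± SD, Student's t test.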

[6] = target: Protein arginine N-methyltransferase 5 (Homo sapiens) (UniProt O14744); assay: Inhibition of PRMT5 in human HSC-6 cells assessed as reduction in H3R2me2 enrichment in Twist1 promoter region at 10 uM incubated for 4 days by Chip-qPCR analysis; assay type: cell-based; details: time 4.0 day
Summary of the method: (§1)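 ChIP-qPCR at the Twist1 promoter after 4 days at 10 μM in HSC6 or SCC25 cells. Antibody ratios: H3R2me2s 1:100, H4R3me2s 1:100, WDR5 1:50, Set1 1:50; ChIP assay kit protocol. Mean ± SD of three independent experiments, Student's t test.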

[7] = target: Protein arginine N-methyltransferase 5 (Homo sapiens) (UniProt O14744); assay: Inhibition of PRMT5 in human HSC-6 cells assessed as reduction in H3R2me2 protein expression at 10 uM incubated for 4 days by western blot analysis; assay type: cell-based; details: time 4.0 day
[8] = target: Protein arginine N-methyltransferase 5 (Homo sapiens) (UniProt O14744); assay: Inhibition of PRMT5 in human HSC-6 cells assessed as reduction in set1 occupancy in Twist1 promoter region at 10 uM incubated for 4 days by Chip-qPCR analysis; assay type: cell-based; details: time 4.0 day
Summary of the method: as §1

SCC-25 [9] = assay: Antiproliferative activity against human SCC-25 cells assessed as reduction in cell vaibility at 1 to 10 uM by CCK-8 assay; assay type: functional, cell-based; details: dose 1-10 µM
Summary of the method: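 Proliferation of HSC6 and SCC25 cells read by CCK-8 conversion. Mean ± SD of three independent experiments, Student's t test.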

[10] = target: Protein arginine N-methyltransferase 5 (Homo sapiens) (UniProt O14744); assay: Inhibition of PRMT5 in human HSC-6 cells assessed as increase in E-cadherin protein expression level at 10 uM incubated for 4 days by western blot analysis; assay type: cell-based; details: time 4.0 day
Summary of the method: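 HSC6 or SCC25 cells treated with 10 μM for 4 days. E-cadherin, N-cadherin and Twist1 proteins detected by immunoblot.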

HSC-6 [11] = assay: Antitumor activity against human HSC-6 cells xenografted in BALB/c nude mouse model of orthotopic tumor assessed as as reduction in distant metastasis in liver at 30 mg/kg by H and E analysis; assay type: functional, organism-based
[12] = target: Protein arginine N-methyltransferase 5 (Homo sapiens) (UniProt O14744); assay: Inhibition of PRMT5 in human HSC-6 cells over expressing Twist1 assessed as decrease in E-cadherin protein level at 10 uM incubated for 4 days by immunoblot analysis; assay type: cell-based; details: time 4.0 day
Summary of the method: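 HSC6 cells stably overexpressing Flag-Twist1, with or without 10 μM for 4 days. Twist1, N-cadherin and E-cadherin proteins detected by immunoblot.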

HSC-6 [13] = assay: Antitumor activity against human HSC-6 cells xenografted in BALB/c nude mouse model of orthotopic tumor assessed as reduction in tumor volume in tongue at 30 mg/kg by H and E staining based assay; assay type: functional, organism-based
Summary of the method: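 Orthotopic tongue xenograft: 5 × 10^5 HSC6 cells submucosally in 4-week-old BALB/c nude mice, control or 30 mg/kg (n = 12 each). Tumour volume quantified on HE-stained longitudinal tongue sections. Student's t test.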

HSC-6 [14] = assay: Antitumor activity against human HSC-6 cells xenografted in BALB/c nude mouse assessed as reduction in Ki67-positive tumor cell at 15 to 30 mg/kg by immunohistochemistry analysis; assay type: functional, organism-based; details: dose 15-30 mg/kg
Summary of the method: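 HSC6 subcutaneous xenograft: 6 × 10^7 cells into the back of 4-week-old BALB/c nude mice, dosed at 15 or 30 mg/kg. IHC with Ki67 1:400 or Twist1 1:250. Percent positive cells from 5 random fields per sample. Student's t test; Twist1 groups n = 6/6.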

Rattus norvegicus = assay: Antitumor activity against 4-Nitroquinoline-1-Oxide induced cancer Sprague-Dawley rat carcinogenic model assessed as normal area of tongue tissue at 30 mg/kg, iv administered on week 12 and measured on week 22 (reference value: 6.7%); assay type: functional; details: time 10 weeks
HSC-6 [15] = assay: Antitumor activity against human HSC-6 cells xenografted in BALB/c nude mouse model of orthotopic tumor assessed as reduction in lymphnode metastasis at 30 mg/kg by immunohistochemistry analysis; assay type: functional, organism-based
Summary of the method: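 Orthotopic model: 5 × 10^5 HSC6 cells injected submucosally into the tongue of 4-week-old BALB/c nude mice, vehicle or 30 mg/kg (n = 12 each). Cervical lymph node metastasis detected by IHC with pan-cytokeratin antibody 1:400. Metastasis rates compared by Fisher's exact test.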

[16] = Toxicity in BALB/c nude mouse xenografted with human HSC6 cells assessed as effect on kidney morphology at 15 to 30 mg/kg; assay type: organism-based; details: in vivo, dose 15-30 mg/kg
Summary of the method: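 Subcutaneous xenograft in 4-week-old BALB/c nude mice given 6 × 10^7 HSC6 cells into the back. Groups were control, 15 mg/kg and 30 mg/kg. Body weight was monitored and major organs were examined for toxicity.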

HSC-6 [17] = assay: Anti-invasive activity against human HSC-6 cells assessed as reduction in cell invasion at 10 uM for 4 days by transwell assay; assay type: functional, cell-based; details: time 4.0 day
Summary of the method: (§2)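 Transwell migration and invasion with 8-μm pore inserts. HSC6 or SCC25 cells, including lines stably overexpressing Flag-Twist1, treated at 10 μM for 4 days. Mean ± SD of three independent experiments, one-way ANOVA.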

SCC-25 [18] = assay: Antimigratory activity against human SCC-25 cells assessed as reduction in cell migration at 10 uM for 4 days by transwell assay; assay type: functional, cell-based; details: time 4.0 day
Summary of the method: as §2

HSC-6 [19] = assay: Antitumor activity against human HSC-6 cells xenografted in BALB/c nude mouse model of orthotopic tumor assessed as as reduction in distant metastasis in kidney at 30 mg/kg by H and E analysis; assay type: functional, organism-based

inhibition [1]: Active
inhibition [4]: Active
inhibition [6]: Active
inhibition [7]: Active
inhibition [8]: Active
inhibition [10]: Active
inhibition [12]: inactive
Structure (SMILES): O=C(NC[C@H](O)CN1CCc2ccccc2C1)c1cc(NC2COC2)ncn1
Activity (HSC-6 [2]): Active
Activity (HSC-6 [3]): Active
Activity [5]: Active
Activity (SCC-25 [9]): Active
Activity (HSC-6 [11]): Active
Activity (HSC-6 [13]): Active
Activity (HSC-6 [14]): Active
Activity (Rattus norvegicus): 38.5%
Activity (HSC-6 [15]): Active
Activity [16]: Non-Toxic
Activity (HSC-6 [17]): Active
Activity (SCC-25 [18]): Active
Activity (HSC-6 [19]): Active
